Source: ChEMBL document CHEMBL2331371, “Natural products inspired synthesis of neuroprotective agents against H₂O₂-induced cell death” (Bioorg Med Chem Lett, 2013)
The source made the active and inactive calls. No cut-off for these calls is given here.

Columns and labels:
PC-12 [1] = assay: Effect on Na+/K+ ATPase activity in rat PC12 cells assessed as inorganic phosphate liberation using ATP as substrate at 50 uM after 1 hr by colorimetric analysis; assay type: cell-based
Procedure, shortened: (§1)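 Adherent PC12 cells exposed 1 h to 50 µM compound, either alone or together with 100 µM H2O2, then harvested. ATPase assayed in two parallel runs, total and ouabain-insensitive. Inorganic phosphate formed in 30 min quantified colorimetrically; Na+/K+-ATPase activity taken as the difference without versus with ouabain. Triplicate experiments; means ± SEM, Student t-test.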

PC-12 [2] = assay: Neuroprotective activity against H2O2-induced oxidative stress in rat PC12 cells assessed as increase in cell viability at 0.1 to 150 uM treated for 6 hrs prior to H2O2 addition measured after 18 hrs by Synergy Hybrid H1 reader analysis; assay type: functional, cell-based
Procedure, shortened: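 PC12 cells pretreated 6 h with test agent (0.1, 1, 10, 50, 100, 150 µM), then 100 µM H₂O₂ added for a further 18 h. Untreated cells set as 100% survival; H₂O₂-only cells as injury control. Cells then harvested for viability assay. Triplicate runs over three separate culture batches; means ± SEM, Student t-test, p < 0.05.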

PC-12 [3] = assay: Neuroprotective activity against H2O2-induced oxidative stress in rat PC12 cells assessed as increase in cell viability treated for 6 hrs prior to H2O2 addition measured after 18 hrs by Synergy Hybrid H1 reader analysis; assay type: functional, cell-based
Procedure, shortened: (§2)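 PC12 cells pretreated 6 h with compound at 0.1, 1, 10, 50, 100 or 150 µM, then challenged with 100 µM H2O2 for a further 18 h. Untreated cells served as 100% survival. Cells harvested for viability assay. Triplicates with three separate culture batches; means ± SEM, Student t-test, p<0.05.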

PC-12 [4] = assay: Inhibition of H2O2-induced decrease in Na+/K+ ATPase activity in rat PC12 cells assessed as increase in inorganic phosphate liberation using ATP as substrate at 50 uM after 1 hr by colorimetric analysis in presence H2O2; assay type: cell-based; procedure, shortened: as §1
PC-12 [5] = assay: Neuroprotective activity against H2O2-induced oxidative stress in rat PC12 cells assessed as increase in cell viability at 0.1 to 10 uM treated for 6 hrs prior to H2O2 addition measured after 18 hrs by Synergy Hybrid H1 reader analysis; assay type: functional, cell-based; procedure, shortened: as §2

SMILES	Activity (PC-12 [1])	Activity (PC-12 [2])	Activity (PC-12 [3])	inhibition (PC-12 [4])	Activity (PC-12 [5])
C[C@]12CCCC[C@@]1(O)C(=O)CC2c1ccoc1 (single isomer, unassigned)	inactive	Active			
C[C@]12CCCC[C@@]1(O)OC(=O)C=C2c1ccoc1	inactive		Dose-dependent effect	Active	
C[C@]12CCCC[C@@]1(O)C(=O)C=C2c1ccco1	inactive	Active		Active	
C[C@]12CCCC[C@@]1(O)C(=O)C[C@H]2c1ccco1	inactive		Dose-dependent effect	Active	
C[C@]12CCCC[C@H]1C(=O)C=C2c1ccoc1	inactive		Dose-dependent effect	Active	Active
C[C@]12CCCC[C@@]1(O)C(=O)C=C2c1ccoc1	inactive		Dose-dependent effect		Active
